Results on 10 compounds are retold here after ChEMBL document CHEMBL2331455, “Potent vasorelaxant analogs from chemical modification and biotransformation of isosteviol” (Eur J Med Chem, 2013).

For one series, the system named is Aorta. The series is described as follows: Vasorelaxant activity in Sprague-Dawley rat aorta assessed as reduction of phenylephrine-induced contraction. In kind it is functional, tissue-based. A digest of the protocol:
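Aortic rings held in HPSS (140 mM NaCl, 5 mM KCl, 2 mM CaCl2, 1 mM MgCl2, 5 mM HEPES, 11 mM glucose, pH 7.4) and equilibrated 2 h with several buffer changes. Isometric force changes were recorded continuously. Acetylcholine served as positive control.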

In another series the test system is Vero. The series is described as follows: Cytotoxicity against african green monkey Vero cells. The class given is cell-based. Conditions: chlorocebus sabaeus.

What is called EC50 is the midpoint of the concentration-response curve.

Turning to `CC(=O)O[C@@H]1C[C@]23CC[C@H]4[C@@](C)(CCC[C@@]4(C)C(=O)O)[C@@H]2CC[C@@]1(C)C3`, in the series on Aorta, the 50% effective concentration (EC50) came to 4.88 nM. On the same count and under the same terms, then `C[C@@]12CC[C@H]3[C@]4(C)CCC[C@@](C)(C(=O)O)[C@H]4C[C@H](O)[C@]3(C[C@H]1O)C2`, with 41.8 nM. Same read-out and setting: then `C[C@@]12CC[C@H]3[C@]4(C)CCC[C@@](C)(C(=O)O)[C@H]4C[C@@H](O)[C@]3(C[C@H]1O)C2`, with 39.8 nM; and `C[C@@]12CCC[C@@](C)(C(=O)O)[C@H]1CC[C@@]13C[C@@H](O)[C@@](C)(CC[C@@H]21)[C@@H]3O`, with 303 nM. The same measure, in the same setting: then `CC(=O)O[C@@H]1C[C@@]23C[C@]1(C)CC[C@H]2[C@]1(C)CCC[C@@](C)(C(=O)O)[C@H]1C[C@@H]3O`, with 59.7 nM.

With `CC(=O)O[C@@H]1C[C@]23CC[C@H]4[C@@](C)(CCC[C@@]4(C)C(=O)O)[C@@H]2CC[C@@]1(C)[C@@H]3O`, the 50% effective concentration (EC50) in the series with Aorta worked out at 19.5 nM. On the same count and under the same terms, then `C[C@@]12CC[C@@H]3[C@@](CC[C@H]4[C@@]3(C)CCC[C@@]4(C)C(=O)O)(C[C@H]1O)C2`, with 29.1 nM. Take `C[C@@]12CC[C@H]3[C@]4(C)CCC[C@@](C)(C(=O)O)[C@H]4C[C@H](O)[C@]3(CC1=O)C2`: the Activity entry with Vero is “Non-toxic”. Besides, in the series with Aorta, the concentration giving a half-maximal response (EC50) came to 3.46 nM. For the compound `CC(=O)OCC[N+](C)(C)C` [ACETYLCHOLINE IODIDE], the EC50 in the series on Aorta came to 65 nM. In the case of `C[C@@]12CC[C@@H]3[C@@](CC[C@H]4[C@@]3(C)CCC[C@@]4(C)C(=O)O)(CC1=O)C2` [ISOSTEVIOL], in the series with Aorta, the EC50 worked out at 57.4 nM.
